From ChEMBL document CHEMBL1833814 (Bioorg Med Chem Lett, 2011)

Biological target: Fatty acid synthase (Homo sapiens, UniProt P49327)
Experiment: Inhibition of human FAS assessed as synthesis of long chain fatty acids from malonyl CoA after 60 mins by fluorescence assay
Method in brief: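 FAS enzyme prepared from HeLa cells, in enzyme buffer (20 mM K phosphate, 1 mM EDTA, 1 mM DTT, 5% glycerol, pH 7.4). It was preincubated 60 min at 37 °C with compound (0.1% DMSO), 326 µM NADPH and 60 µM acetyl CoA in 100 mM K phosphate, 1 mM EDTA, 1 mM DTT, pH 7.0. The reaction was started with 200 µM malonyl CoA. NADPH consumption was read at 340 nm over 10 min, and the slope (Vmax) was taken.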

Sequence of Fatty acid synthase (P49327 whole entry): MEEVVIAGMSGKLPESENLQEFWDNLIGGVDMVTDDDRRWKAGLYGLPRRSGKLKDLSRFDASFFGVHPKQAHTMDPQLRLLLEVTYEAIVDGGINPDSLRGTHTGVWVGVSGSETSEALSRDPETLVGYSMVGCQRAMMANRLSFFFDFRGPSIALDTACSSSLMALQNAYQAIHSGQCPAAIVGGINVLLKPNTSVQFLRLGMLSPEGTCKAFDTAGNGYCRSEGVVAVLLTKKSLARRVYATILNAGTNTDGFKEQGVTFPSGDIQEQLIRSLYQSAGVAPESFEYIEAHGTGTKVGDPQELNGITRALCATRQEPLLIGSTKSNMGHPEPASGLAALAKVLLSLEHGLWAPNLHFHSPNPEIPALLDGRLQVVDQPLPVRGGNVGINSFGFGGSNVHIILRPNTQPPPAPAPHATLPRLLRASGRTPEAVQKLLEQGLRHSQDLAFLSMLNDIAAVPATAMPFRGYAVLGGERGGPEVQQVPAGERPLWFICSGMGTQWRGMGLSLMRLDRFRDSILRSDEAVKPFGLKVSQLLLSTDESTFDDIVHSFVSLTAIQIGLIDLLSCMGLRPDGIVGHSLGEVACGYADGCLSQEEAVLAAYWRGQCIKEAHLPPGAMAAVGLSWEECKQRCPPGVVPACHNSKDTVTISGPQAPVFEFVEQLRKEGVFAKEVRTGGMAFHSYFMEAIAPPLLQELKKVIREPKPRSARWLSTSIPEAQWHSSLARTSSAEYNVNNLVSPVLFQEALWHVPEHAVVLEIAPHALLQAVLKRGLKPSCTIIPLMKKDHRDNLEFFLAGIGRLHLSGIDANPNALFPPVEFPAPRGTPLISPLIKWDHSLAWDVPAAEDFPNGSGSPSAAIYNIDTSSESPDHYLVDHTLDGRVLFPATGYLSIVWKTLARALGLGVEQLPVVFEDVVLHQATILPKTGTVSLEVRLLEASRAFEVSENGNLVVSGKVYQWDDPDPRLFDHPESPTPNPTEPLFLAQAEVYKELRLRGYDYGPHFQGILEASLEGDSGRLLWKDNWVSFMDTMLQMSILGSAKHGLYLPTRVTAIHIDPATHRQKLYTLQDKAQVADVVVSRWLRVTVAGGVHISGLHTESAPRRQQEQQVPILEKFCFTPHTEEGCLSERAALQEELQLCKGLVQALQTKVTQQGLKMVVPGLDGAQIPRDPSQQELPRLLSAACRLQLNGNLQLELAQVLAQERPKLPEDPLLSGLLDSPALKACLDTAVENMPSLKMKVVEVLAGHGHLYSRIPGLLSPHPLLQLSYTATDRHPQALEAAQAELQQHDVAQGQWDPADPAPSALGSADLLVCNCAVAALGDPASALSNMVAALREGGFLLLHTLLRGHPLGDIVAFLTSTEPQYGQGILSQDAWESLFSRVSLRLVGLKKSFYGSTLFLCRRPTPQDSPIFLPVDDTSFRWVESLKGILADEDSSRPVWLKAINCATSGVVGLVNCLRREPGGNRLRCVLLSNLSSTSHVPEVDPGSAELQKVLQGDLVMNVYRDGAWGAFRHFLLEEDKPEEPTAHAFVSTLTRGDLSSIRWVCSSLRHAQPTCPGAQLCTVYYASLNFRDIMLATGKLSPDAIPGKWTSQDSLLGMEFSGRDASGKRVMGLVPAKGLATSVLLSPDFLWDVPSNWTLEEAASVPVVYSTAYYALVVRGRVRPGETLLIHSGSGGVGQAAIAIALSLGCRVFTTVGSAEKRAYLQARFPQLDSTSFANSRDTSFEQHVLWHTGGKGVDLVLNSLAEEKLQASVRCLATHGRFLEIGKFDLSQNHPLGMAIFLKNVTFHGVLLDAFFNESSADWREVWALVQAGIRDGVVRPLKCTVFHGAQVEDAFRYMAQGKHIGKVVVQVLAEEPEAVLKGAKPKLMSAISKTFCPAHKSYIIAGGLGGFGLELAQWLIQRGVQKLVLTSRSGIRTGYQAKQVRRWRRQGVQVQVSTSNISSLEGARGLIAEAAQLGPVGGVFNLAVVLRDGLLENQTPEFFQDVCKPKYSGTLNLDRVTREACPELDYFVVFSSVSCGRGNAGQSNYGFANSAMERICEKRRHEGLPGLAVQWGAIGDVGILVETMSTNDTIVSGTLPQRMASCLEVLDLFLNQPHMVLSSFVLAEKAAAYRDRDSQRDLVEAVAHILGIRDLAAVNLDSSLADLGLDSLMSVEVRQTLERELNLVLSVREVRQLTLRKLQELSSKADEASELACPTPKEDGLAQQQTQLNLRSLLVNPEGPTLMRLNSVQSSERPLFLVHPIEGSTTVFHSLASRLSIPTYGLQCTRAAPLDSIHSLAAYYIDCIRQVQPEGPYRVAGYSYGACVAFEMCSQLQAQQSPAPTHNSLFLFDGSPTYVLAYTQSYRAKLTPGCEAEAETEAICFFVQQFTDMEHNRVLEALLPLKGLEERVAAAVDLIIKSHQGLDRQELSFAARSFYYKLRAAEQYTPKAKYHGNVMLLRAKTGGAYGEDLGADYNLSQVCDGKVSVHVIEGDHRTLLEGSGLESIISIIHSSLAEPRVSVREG

Compound `CN(C)CCCCCC(=O)N[C@H]1CC[C@@H](C(=O)N(C)c2ccc(-c3nc4ccccc4[nH]3)cc2)C1` has an IC50 of 700 nM.
Compound `CCNC(=O)N[C@H]1CC[C@@H](C(=O)N(C)c2ccc(-c3nc4ccccc4n3C)cc2)C1` has an IC50 of 1400 nM.
`CN(C)CCCCCC(=O)N[C@H]1CC[C@@H](C(=O)N(C)c2ccc(-c3nc4ccccc4n3C)cc2)C1` showed an IC50 of 2400 nM.
With `CC(=O)N[C@H]1CC[C@@H](C(=O)N(C)c2ccc(-c3nc4ccccc4o3)cc2)C1` the IC50 was 200 nM.
With `CCCC(=O)N[C@H]1CC[C@@H](C(=O)N(C)c2ccc(-c3nc4ccccc4o3)cc2)C1` the IC50 was 420 nM.
`CN(C(=O)[C@@H]1CC[C@H](NC(=O)C(F)F)C1)c1ccc(-c2nc3ccccc3o2)cc1` was tested, and the IC50 was 270 nM.
